Reference: ChEMBL document CHEMBL1125881, “Synthesis and hypocholesterolemic activity of 6,7-dihydro-4H-pyrazolo[1,5-a]pyrrolo[3,4-d]pyrimidine-5,8-diones, novel inhibitors of acylCoA:cholesterol O-acyltransferase” (J Med Chem, 1991)
Each block holds one compound with its values, some of them ahead of it.

What was measured:
[1] = target: T1, Sterol O-acyltransferase 1 (Rattus norvegicus) (UniProt O70536); test: Inhibition of Fu5AH Acyl coenzyme A:cholesterol acyltransferase at the concentration of 10 ug/mL
T1 sequence (whole entry): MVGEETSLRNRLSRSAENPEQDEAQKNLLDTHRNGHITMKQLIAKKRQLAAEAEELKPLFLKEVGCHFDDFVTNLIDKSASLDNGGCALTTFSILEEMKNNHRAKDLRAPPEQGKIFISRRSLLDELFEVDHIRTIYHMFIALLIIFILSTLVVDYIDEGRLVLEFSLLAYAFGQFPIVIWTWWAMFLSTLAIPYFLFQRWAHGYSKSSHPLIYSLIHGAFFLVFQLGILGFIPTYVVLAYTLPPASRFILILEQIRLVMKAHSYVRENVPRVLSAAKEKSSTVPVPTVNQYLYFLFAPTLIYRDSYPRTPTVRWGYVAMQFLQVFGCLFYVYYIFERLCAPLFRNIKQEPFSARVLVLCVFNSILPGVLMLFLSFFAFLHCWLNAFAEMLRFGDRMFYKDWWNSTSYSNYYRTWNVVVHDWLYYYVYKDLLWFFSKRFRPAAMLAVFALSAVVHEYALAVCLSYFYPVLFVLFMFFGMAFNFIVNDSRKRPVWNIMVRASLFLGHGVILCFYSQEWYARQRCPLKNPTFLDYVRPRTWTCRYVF

[2] = target: T2, Sterol O-acyltransferase 1 (Rattus norvegicus, UniProt O70536); test: In vitro inhibition of Fu5AH acyl coenzyme A:cholesterol acyltransferase.
T2 sequence (O70536 whole entry): T1 sequence (whole entry)

[3] = species: Rattus norvegicus; test: (§1) The compound was tested for % control of serum cholesterol in cholesterol; type: functional
How it was run: (§2)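 Male Sprague-Dawley rats (100–110 g), groups of 10, fed synthetic diet with 1% cholesterol; compound mixed into diet to give the stated daily dose (mg/kg) for 7 days. Serum from jugular bleed under anesthesia; VLDL+LDL separated from HDL by PEG-8000 precipitation in glycine buffer pH 9; values expressed as % of cholesterol-fed control; one-way design, LSD comparison.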

[4] = species: Rattus norvegicus; test: as §1; type: functional; how it was run: as §2; remark: listed apart in the source
[5] = species: Rattus norvegicus; test: as §1; type: functional; how it was run: as §2; remark: listed apart in the source
[6] = species: Rattus norvegicus; test: as §1; type: functional; how it was run: as §2; remark: listed apart in the source
[7] = species: Rattus norvegicus; test: as §1; type: functional; how it was run: as §2; remark: listed apart in the source
[8] = species: Rattus norvegicus; test: as §1; type: functional; how it was run: as §2; remark: listed apart in the source
[9] = species: Rattus norvegicus; test: (§3) Percent control of serum cholesterol in cholesterol; type: functional; design: concentration or dose not given beside the values; how it was run: as §2
[10] = species: Rattus norvegicus; test: as §3; type: functional; design: concentration or dose not given beside the values; how it was run: as §2; remark: listed apart in the source
[11] = species: Rattus norvegicus; test: as §3; type: functional; design: concentration or dose not given beside the values; how it was run: as §2; remark: listed apart in the source
[12] = target: T1, Sterol O-acyltransferase 1 (Rattus norvegicus); test: (§4) Serum lipoprotein cholesterol in Cholesterol-fed rats Treated with ACAT inhibitor, after one week; type: functional
How it was run: (§5)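 Rats fed 1% cholesterol diet for one week, then for a second week the same diet with inhibitor in feed at 20 mg/kg/day, or the synthetic diet without cholesterol. 5 rats per group. Serum HDL, VLDL/LDL (PEG-8000 precipitation, glycine pH 9) and total cholesterol measured at day 7 and […].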

[13] = target: T1, Sterol O-acyltransferase 1 (Rattus norvegicus); test: (§6) Serum lipoprotein cholesterol diet containing ACAT inhibitor, after one week; type: functional; how it was run: as §5
[14] = species: Rattus norvegicus; test: (§7) Serum lipoprotein cholesterol fed rats dieted or both weeks, after one week; type: functional, organism-based; how it was run: as §5
[15] = target: T1, Sterol O-acyltransferase 1 (Rattus norvegicus); test: as §4; type: functional; how it was run: as §5; remark: listed apart in the source
[16] = species: Rattus norvegicus; test: Serum lipoprotein cholesterol fed rats dieted for both weeks, after one week; type: functional, organism-based; how it was run: as §5
[17] = target: T1, Sterol O-acyltransferase 1 (Rattus norvegicus); test: as §6; type: functional; how it was run: as §5; remark: listed apart in the source
[18] = target: T1, Sterol O-acyltransferase 1 (Rattus norvegicus); test: (§8) Serum lipoprotein cholesterol in Cholesterol-fed rats Treated with ACAT inhibitor, after two weeks; type: functional; how it was run: as §5
[19] = species: Rattus norvegicus; test: (§9) Serum lipoprotein cholesterol fed rats dieted or both weeks, after two weeks; type: functional, organism-based; how it was run: as §5
[20] = target: T1, Sterol O-acyltransferase 1 (Rattus norvegicus); test: as §8; type: functional; how it was run: as §5; remark: listed apart in the source
[21] = target: T1, Sterol O-acyltransferase 1 (Rattus norvegicus); test: (§10) Serum lipoprotein cholesterol diet containing ACAT inhibitor, after two weeks; type: functional; how it was run: as §5
[22] = species: Rattus norvegicus; test: as §9; type: functional, organism-based; how it was run: as §5; remark: listed apart in the source
[23] = target: T1, Sterol O-acyltransferase 1 (Rattus norvegicus); test: as §8; type: functional; how it was run: as §5; remark: listed apart in the source
[24] = species: Rattus norvegicus; test: Serum lipoprotein cholesterol fed rats dieted for both weeks, after two weeks; type: functional, organism-based; how it was run: as §5
[25] = target: T1, Sterol O-acyltransferase 1 (Rattus norvegicus); test: as §10; type: functional; how it was run: as §5; remark: listed apart in the source
[26] = target: T1, Sterol O-acyltransferase 1 (Rattus norvegicus); test: The compound was tested for Serum Lipoprotein cholesterol- (HDL) (mg/dL) concentrations in Cholesterol-fed rats Treated with ACAT inhibitor; type: functional; how it was run: as §5
[27] = target: T1, Sterol O-acyltransferase 1 (Rattus norvegicus); test: The compound was tested for Serum Lipoprotein cholesterol- (VLDL+LDL) (mg/dL) concentrations in Cholesterol-fed rats Treated with ACAT inhibitor; type: functional; how it was run: as §5
[28] = target: T1, Sterol O-acyltransferase 1 (Rattus norvegicus); test: The compound was tested for Serum Lipoprotein cholesterol- (total) (mg/dL) concentrations in Cholesterol-fed rats Treated with ACAT inhibitor; type: functional; how it was run: as §5
[29] = system: Rattus norvegicus; test: The compound was tested for % absorption of cholesterol in Cholesterol-Fed rats dosed at 20 mg/kg of body weight per day.; type: functional, organism-based; design: dose 20 mg/kg
How it was run: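 Zilversmit dual-isotope plasma ratio method in rats fed cholesterol diet ± compound in feed at 20 mg/kg/day. After one week, [3H]cholesterol given iv and [14C]cholesterol by oral gavage. Blood sampled on days 4, 7 and 9 after label; % oral cholesterol absorbed averaged over the 3 days per rat; one-way design.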

[30] = target: T1, Sterol O-acyltransferase 1 (Rattus norvegicus); test: as §4; type: functional; how it was run: as §5; remark: listed apart in the source
[31] = target: T1, Sterol O-acyltransferase 1 (Rattus norvegicus); test: as §6; type: functional; how it was run: as §5; remark: listed apart in the source
[32] = species: Rattus norvegicus; test: as §7; type: functional, organism-based; how it was run: as §5; remark: listed apart in the source
[33] = species: Rattus norvegicus; test: as §1; type: functional; how it was run: as §2; remark: listed apart in the source
[34] = species: Rattus norvegicus; test: as §1; type: functional; how it was run: as §2; remark: listed apart in the source

inhibition [1]: 93%
IC50 [2]: 10.2 µM
Compound: C=CCCCCn1c2c(c(=O)n3nc(-c4ccccc4)cc13)CN(C1CCCCC1)C2=O
Control [3]: 79%
Control [4]: 114%
Control [5]: 95%

inhibition [1]: 85%
IC50 [2]: 2.99 µM
Serum lipoprotein cholesterol [12]: 130
Serum lipoprotein cholesterol [13]: 119
Serum lipoprotein cholesterol [15]: 182
Serum lipoprotein cholesterol [17]: 184
Serum lipoprotein cholesterol [18]: 50.3
Serum lipoprotein cholesterol [20]: 56.1
Serum lipoprotein cholesterol [21]: 32.6
Serum lipoprotein cholesterol [23]: 106
Serum lipoprotein cholesterol [25]: 108
Serum lipoprotein cholesterol [26]: 76.4
Serum lipoprotein cholesterol [27]: 41.8
Serum lipoprotein cholesterol [28]: 118
Serum lipoprotein cholesterol [30]: 52.9
Serum lipoprotein cholesterol [31]: 65.8
Compound: O=C(Cn1c2c(c(=O)n3nc(-c4ccc(Cl)cc4)cc13)CN(C1CCCCC1)C2=O)c1ccccc1
Control [6]: 141%
Control [7]: 84%
Control [8]: 32%
Control [9]: 134%
Control [10]: 85%
Control [11]: 40%
Serum lipoprotein cholesterol [14]: 77.8
Serum lipoprotein cholesterol [16]: 146
Serum lipoprotein cholesterol [19]: 52.2
Serum lipoprotein cholesterol [22]: 91.9
Serum lipoprotein cholesterol [24]: 144
Absorption [29]: 27%
Serum lipoprotein cholesterol [32]: 68.8
Control [33]: 130%
Control [34]: 81%
Control [3]: 37%
